Measured values taken from ChEMBL document CHEMBL1777756, “Discovery of Novel Benzo[a]phenoxazine SSJ-183 as a Drug Candidate for Malaria” (ACS Med Chem Lett, 2010).

How the values were obtained:
[1] = test system: Plasmodium falciparum; experiment: Antimalarial activity against chloroquine and pyrimethamine resistant Plasmodium falciparum K1; format: functional, organism-based
Method in brief: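 IC50 was determined in vitro against the chloroquine- and pyrimethamine-resistant P. falciparum K1 strain. Values are the mean of two independent assays.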

[2] = test system: L6; experiment: Cytotoxicity against rat L6 cells; format: cell-based
Method in brief: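 Cytotoxicity was tested against L-6 rat myoblasts, with IC50 determined. Values are the mean of two independent assays.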

[3] = Selectivity index, ratio of IC50 for rat L6 cells to IC50 for Plasmodium falciparum K1; format: toxicity, cell-based; details: read-out: Ratio IC50
Method in brief: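 Selectivity index is IC50 against L-6 cells divided by IC50 against chloroquine/pyrimethamine-resistant P. falciparum K1. Each IC50 is the mean of two independent assays.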

[4] = test system: Plasmodium berghei; experiment: Antimalarial activity against Plasmodium berghei NK-65 infected in ICR mouse assessed as inhibition of parasitemia at 100 mg/kg, po administered as single dose on day 1 measured on day 4; format: functional
Method in brief: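 Compound was formulated at 100 mg/kg in 5% glucose/10% ethanol or in 7% Tween 80/3% ethanol. The suspension was given as a single oral dose on day 1 to female ICR mice infected with P. berghei NK-65. Parasitemia was determined on day 4 after infection. Treated-group mean is expressed as percent difference from the control-group mean.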

[5] = test system: Plasmodium berghei; experiment: Antimalarial activity against Plasmodium berghei NK-65 infected in ICR mouse assessed as survival days at 100 mg/kg, po administered as single dose (reference value: 6 days); format: functional
Method in brief: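 Female ICR mice infected with P. berghei NK-65 received a single oral dose of 100 mg/kg on day 1. The compound was given as a suspension in 5% glucose/10% ethanol or in 7% Tween 80/3% ethanol. Parasitemia was read on day 4 as percent reduction relative to untreated controls, and mean survival days were recorded.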

Structure (SMILES) | IC50 [1] [nM] | IC50 [2] [nM] | selectivity ratio [3] | inhibition in vivo at 100 mg/kg [4] [%] | MSD [5] [days]
CCN(CC)c1ccc2nc3c4ccccc4/c(=N\c4ncccn4)cc-3oc2c1 | 5 | 13600 | 2730 | 3.3 | 6.3
CCN(CC)c1ccc2nc3c4ccccc4/c(=N\c4ncc(Cl)cc4Cl)cc-3oc2c1 | 63 | 180000 | 2860 | 14.7 | 6.3
CCN(CC)c1cc(C)c2nc3c4ccccc4/c(=N/c4ccncc4)cc-3oc2c1.Cl.Cl | 180 | 86600 | 481 | 99.7 | 13
CC[N+](CC)=c1ccc2nc3c(cc(N)c4ccccc43)oc-2c1.[Cl-] [NILE BLUE HYDROCHLORIDE] | 15.6 | 43100 | 2760 | 15 | 6.6
CC[N+](CC)=c1ccc2nc3c(ccc4ccccc43)oc-2c1 | 606 | 3820 | 6.3 | – | –
CCN(CC)c1ccc2nc3c4ccc(Br)cc4/c(=N/c4ccncc4)cc-3oc2c1 | 11 | > 190000 | > 17300 | 14.2 | 6.6
CCN(CC)c1ccc2nc3c4ccccc4/c(=N/c4nc5ccc(OC)cc5s4)cc-3oc2c1 | 112 | 168000 | 1490 | 11.4 | 6.3
CCCN(CCC)c1ccc2nc3c4ccccc4/c(=N/c4ccncc4)cc-3oc2c1.Cl.Cl | 50 | 67100 | 1340 | 15.3 | 6.3
c1ccc2/c(=N/c3ccncc3)cc3oc4cc(N5CCOCC5)ccc4nc-3c2c1 | 29 | 96900 | 3340 | 97.9 | 7.3
CCN(CC)CCCC(C)Nc1ccnc2cc(Cl)ccc12 (stereo not given) [CHLOROQUINE] | – | – | – | > 99.9 | 12.6
CCN(CC)c1ccc2nc3c4ccccc4/c(=N/c4cc[n+](C)cc4)cc-3oc2c1.[I-] | 9 | 1560 | 174 | 22 | 6.6
CCN(CC)c1ccc2nc3c4ccccc4c(=O)cc-3oc2c1 [NILE RED] | 868 | 65900 | 76 | 15 | 6.3
CCN(CC)c1ccc2nc3c4ccccc4/c(=N\c4ccc5ccccc5n4)cc-3oc2c1 | 27 | 67900 | 2520 | 81 | 10.3
CCN(CC)c1ccc2nc3c4ccccc4/c(=N\c4cccnc4)cc-3oc2c1 | 23 | 117000 | 5090 | 62.7 | 10
CCN(CC)c1ccc2nc3c4ccccc4/c(=N/c4ccc(C)cc4)cc-3oc2c1.Cl | 232 | 123000 | 531 | 0 | 6.3
CCN(CC)c1ccc2nc3c4ccc(Br)cc4/c(=N/c4ccccn4)cc-3oc2c1 | 38 | > 190000 | > 5010 | 12.7 | 6.3
CCN(CCNS(C)(=O)=O)c1cc(C)c2nc3c4ccccc4/c(=N/c4ccncc4)cc-3oc2c1.Cl.Cl | 17 | 14800 | 887 | > 99.9 | 15.7
CCCCN(CCCC)c1ccc2nc3c4ccccc4/c(=N/c4ccncc4)cc-3oc2c1.Cl.Cl | 195 | 63800 | 327 | 5.6 | 6.3
CCN(CC)c1ccc2nc3c4ccccc4/c(=N/c4cc[n+](Cc5ccccc5)cc4)cc-3oc2c1.[Cl-] | 24 | 750 | 31 | 39 | 7.3
CCN(CC)c1ccc2nc3c4ccccc4/c(=N\c4ccccn4)cc-3oc2c1 | 15 | 15800 | 1050 | > 99.9 | 8.3
CCN(CC)c1ccc2nc3c4ccccc4/c(=N/c4ccccc4)cc-3oc2c1.Cl | 191 | 165000 | 863 | 0 | 6.3
CN(C)c1ccc2nc3c4ccccc4/c(=N/c4ccncc4)cc-3oc2c1 | 8.1 | 165000 | 20400 | > 99.9 | 10
